# Results reported in ChEMBL document CHEMBL1129991, “Inhibition of uridine phosphorylase. Synthesis and structure-activity relationships of aryl-substituted 1-((2-hydroxyethoxy)methyl)-5-(3-phenoxybenzyl)uracil” (J Med Chem, 1997).
# pIC50: −log10 of the molar value.
# Assay: Tested for inhibition of Uridine Phosphorylase (UrdPase) in murine liver
# How it was run: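 Mouse liver enzyme in a radiochemical assay: [2-¹⁴C]uridine (170 µM, 7.1 µCi/µmol) converted to [2-¹⁴C]uracil in 20 mM potassium phosphate pH 8.0, 1 mM EDTA, 1 mM dithiothreitol, with or without inhibitor. Incubated 30 min at 37 °C, stopped by heating 1 min at 100 °C. Uridine and uracil separated by TLC. Enzyme amount set to give 10% conversion uninhibited.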
row,pIC50,SMILES
1,7.51,COc1cccc(Oc2cccc(Cc3cn(COCCO)c(=O)[nH]c3=O)c2)c1
2,7.89,Cc1cccc(Oc2cccc(Cc3cn(COCCO)c(=O)[nH]c3=O)c2)c1
3,7.85,O=c1[nH]c(=O)n(COCCO)cc1Cc1cccc(Oc2cccc(F)c2)c1
4,8.00,O=c1[nH]c(=O)n(COC(CO)CO)cc1Cc1cccc(Oc2ccccc2)c1
5,8.09,O=c1[nH]c(=O)n(COC(CO)CO)cc1Cc1cccc(Oc2cccc(F)c2)c1
6,7.49,O=c1[nH]c(=O)n(COCCO)cc1Cc1cccc(Oc2cccc(C(F)(F)F)c2)c1
7,7.85,O=c1[nH]c(=O)n(COCCO)cc1Cc1cccc(Oc2ccccc2)c1
8,6.68,COc1ccc(Oc2cccc(Cc3cn(COCCO)c(=O)[nH]c3=O)c2)cc1
9,7.08,O=c1[nH]c(=O)n(COCCO)cc1Cc1cccc(Oc2ccc(Cl)cc2)c1
10,7.66,O=c1[nH]c(=O)n(COC(CO)CO)cc1Cc1cccc(Oc2ccc(F)cc2)c1
11,8.23,N#Cc1cccc(Oc2cccc(Cc3cn(COCCO)c(=O)[nH]c3=O)c2)c1
12,8.85,O=c1[nH]c(=O)n(COC(CO)CO)cc1Cc1cccc(Oc2cccc(Cl)c2)c1
13,7.01,O=c1[nH]c(=O)n(COCCO)cc1Cc1cccc(Oc2ccc(F)cc2)c1
14,7.82,O=c1[nH]c(=O)n(COCCO)cc1Cc1cccc(Oc2cccc(Cl)c2)c1
